We go through 10 compounds from ChEMBL document CHEMBL5034012, “Procainamide-SAHA Fused Inhibitors of hHDAC6 Tackle Multidrug-Resistant Malaria Parasites” (J Med Chem, 2021).

Calls of active or inactive are those of the source. No cut-off for these calls is given here.

The subject of test [1] is Plasmodium falciparum. Kind of test: Antiplasmodial activity against asynchronous asexual culture of Plasmodium falciparum NF54 assessed as parasite growth inhibition. It counts as functional, organism-based. Put shortly:
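Asynchronous asexual NF54 cultures exposed to 7-point, 2-step serial dilutions starting at 500nM. DHA served as positive control, DMSO as negative. IC50 interpolated from three independent experiments run in triplicate.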

In a further test the target is Histone deacetylase. As to the kind of experiment: Inhibition of human HDAC using human HeLa cell nuclear extract measured after 60 mins by fluorescence assay. The format is tissue-based.
Test [2] deals with HL-60. As to the kind of experiment: Cytotoxicity against human HL-60 cells assessed as inhibition of cell proliferation at 10 uM measured after 72 hrs by ATPlite assay. It counts as functional. The gist of the method: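 Cells exposed to compound for 72h; viability read by ATPlite. DMSO control. Technical triplicates, at least two biological replicates. IC50 interpolated from the curves.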

A further test concerns HepG2. Kind of test: cells. It counts as functional, cell-based. To be noted: Homo sapiens, HepG2, 72 h.
Test [3] relates to Plasmodium falciparum. As to the kind of experiment: Antiplasmodial activity against Plasmodium falciparum 3D7 assessed as time to kill initial parasite load at 10 times IC50 concentration. The format is functional. Put shortly: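 Parasite reduction rate assay on 3D7 cultures containing mostly rings, with DHA and pyrimethamine as references. Exposure windows of 6, 24, 48, 72 and 96h; cells then washed, serially diluted 1/3 in fresh RBC and grown 3 weeks before SYBR-green I read-out. Number of wells with growth gives viable parasites per time point, per Sanz et al. One experiment in duplicate.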

The test system of test [4] is Plasmodium falciparum. Kind of test: Antiplasmodial activity against synchronized ring stage Plasmodium falciparum 3D7 assessed as parasite reduction rate in lag phase by measuring time required to achieve maximum speed of action at 10 times IC50 concentration. It counts as functional. Put shortly:
(§1)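 3D7 culture of mostly rings exposed to drug for 6, 24, 48, 72 or 96h. Then washed, serially diluted 1/3 in fresh RBC and grown 3 weeks. Growth read by SYBR-green I. Number of wells with growth used to back-calculate viable parasites at each time point and derive growth parameters. One experiment, run in duplicate.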

For test [5], the system named is Plasmodium falciparum. Kind of test: Antiplasmodial activity against synchronized ring stage Plasmodium falciparum 3D7 assessed as parasite reduction over one cycle upto 48 hrs at 10 times IC50 concentration. The format is functional. To be noted: time hrs <=48. The gist of the method:
as §1

The test system of test [6] is HL-60. As to the kind of experiment: cells. It counts as functional, cell-based. To be noted: Homo sapiens, HL-60, 72 h.
Test [7] concerns the target Histone deacetylase (Homo sapiens) (UniProt Q13547+O15379+Q9UBN7+Q92769+Q9UQL6+Q8WUI4+Q9BY41+Q96DB2+P56524+Q9UKV0+Q969S8). As to the kind of experiment: Inhibition of human HDAC using human HeLa cell nuclear extract 1 uM by fluorescence assay. Put shortly: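 HeLa nuclear extract (3x10⁻³mg) incubated with compound and 43 µM Tosyl-Gly-Pro-Lys(Ac)-AMC. Buffer: 25mM Tris-HCl pH 8, 140mM NaCl, 3mM KCl, 1mM MgCl₂. Run 45 min at 37°C, then trypsin (1mg/mL) 15min at RT, then ethanol. AMC fluorescence read at ex 380/em 460nm. Background subtracted; data normalized to DMSO. Duplicates in ≥2 independent experiments.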

Test [8] concerns Plasmodium falciparum. Kind of test: Antiplasmodial activity against Plasmodium falciparum stage IIb-III gametocytes assessed as abnormal morphology by measuring rounded/swollen at highest concentration measured after 72 hrs using Geimsa staining based assay. It counts as functional. Put shortly: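 Day-4 stage IIb-III gametocytes (asexuals removed by N-acetyl glucosamine), about 1% gametocytemia at 2% hematocrit, treated 72h at 10, 5, 1 or 0.5 µM against 0.1% DMSO. Then washed and recultured with daily medium changes. Morphology and parasitemia scored daily on Giemsa-stained thin smears.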

Test [9] concerns Plasmodium falciparum. As to the kind of experiment: Antiplasmodial activity against Plasmodium falciparum NF54 late stage IV-V gametocytes assessed as reduction in number of exflagellation centers in at 1 uM treated for 72 hrs. The format is functional, organism-based. The gist of the method:
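Synchronous gametocytes induced; asexual forms removed with N-acetyl glucosamine for 5 days. Day-9 stage IV-V gametocytes, about 1% gametocytemia at 2% hematocrit, treated 72h at 10, 5, 1 or 0.5 µM against 0.1% DMSO. Then washed and recultured with daily medium changes. […], pelleted cells mixed 1:1 with human serum. Exflagellation centers counted over ≥10 fields at 40× within one hour. Two independent experiments; one-way ANOVA.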

Test [10] relates to Plasmodium falciparum. Kind of test: Antiplasmodial activity against Cambodian multidrug-resistant Plasmodium falciparum isolate incubated for 96 hrs measured by SYBR Green 1 assay. It counts as functional, organism-based. Put shortly:
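Cambodian isolates chosen by multidrug-resistance pattern, 10 per resistance type. Ring-synchronized cultures at 2% hematocrit and 1% starting parasitemia; 11-point 2-step dilutions from 500nM; 96h incubation, then SYBR-green I read-out. Mefloquine and monodesethylamodiaquine served as positive controls. Triplicate wells, one biological replicate per isolate.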

In the case of `O=C(CCCCCCC(=O)Nc1ccc(C(=O)NCCN2CCOCC2)cc1)NO`, the IC50 in the test on Plasmodium falciparum [1] came out at 0.341 µM; against Histone deacetylase, 0.23 µM; with HepG2, 26 µM. The inhibition at 10 µM in the test on HL-60 [2] was 40%.

Turning to `C[C@H]1[C@@H](O)O[C@@H]2O[C@@]3(C)CC[C@H]4[C@H](C)CC[C@@H]1[C@@]24OO3` [ARTENIMOL], the LT99.9 in the test on Plasmodium falciparum [3] was found to be 21.2 h. Besides, in the test with Plasmodium falciparum [4], the Time came to 0 h. The 50% inhibitory concentration (IC50) with Plasmodium falciparum [1] stood at 0.003 µM. Besides, in the test with Plasmodium falciparum [5], the “log(activity)” value was determined as 5.12.

`CCN(CC)c1ccc(NC(=O)CCCCCCC(=O)NO)cc1`: the IC50 in the test with HL-60 [6] came to 2.7 µM; in the test with Plasmodium falciparum [1], 0.239 µM; at Histone deacetylase it was 0.21 µM; in the test with HepG2 it was 2.4 µM.

As to `CCc1nc(N)nc(N)c1-c1ccc(Cl)cc1` [PYRIMETHAMINE], the LT99.9 in the test on Plasmodium falciparum [3] was determined as 44.1 h. The Time in the test on Plasmodium falciparum [4] worked out at 24 h. Also, the “log(activity)” value with Plasmodium falciparum [5] came to 3.57.

Regarding `CCN(CC)CCNC(=O)c1ccc(NC(=O)CCCCC(=O)NO)cc1`, in the test on Plasmodium falciparum [1], the IC50 amounted to 0.41 µM. In addition, the inhibition in test [7] was 60%.

As for `CCN(CC)CCCNC(=O)c1ccc(NC(=O)CCCCCCC(=O)NO)cc1`, the IC50 in the test on HL-60 [6] stood at 34 µM; in the test on Plasmodium falciparum [1], 0.064 µM; at Histone deacetylase, 0.16 µM; in the test on HepG2, 8.2 µM.

`CCC(CC)CCNC(=O)c1ccc(NC(=O)CCCCCCC(=O)NO)cc1`: the IC50 with HL-60 [6] is more than 10 µM; in the test with Plasmodium falciparum [1], more than 0.5 µM; in the test with HepG2, more than 100 µM.

With `O=C(CCCCCCC(=O)Nc1ccccc1)NO` [VORINOSTAT], the Activity result in the test with Plasmodium falciparum [8] was “<=90%”. In addition, the outcome in the test with Plasmodium falciparum [9] was inactive.

Take `CC(C)(C)OC(=O)N1CCC(NC(=O)c2ccc(NC(=O)CCCCCCC(=O)NO)cc2)CC1`: the IC50 in the test on HL-60 [6] came to 2.5 µM; in the test on Plasmodium falciparum [1], 0.467 µM; in the test on HepG2, 150 µM.

In the test on Plasmodium falciparum [10], `CCNCc1cc(Nc2ccnc3cc(Cl)ccc23)ccc1O` [DESETHYL AMODIAQUINE] gave an IC50 of 0.089 µM.

Broadly, the IC50 is the concentration that gives 50% inhibition. In general, inhibition refers to the relative decrease from the control value, in per cent.
